Data as given in ChEMBL document CHEMBL1155210, “The discovery of tertiary-amine LXR agonists with potent cholesterol efflux activity in macrophages” (Bioorg Med Chem Lett, 2009).
pEC50, pKi: −log10 of the molar value.

target: Oxysterols receptor LXR-beta (Homo sapiens) (UniProt P55055); experiment: Agonist activity at human LXRbeta assessed as association of SRC1 to LXRbeta ligand binding domain by FRET based cell-free ligand sensing assay relative to 2-(3-(3-((2-chloro-3-(trifluoromethyl)benzyl)(2,2-diphenylethyl)amino)propoxy)phenyl)acetic acid; set-up: concentration or dose not given beside the values

Activity	Compound
59%	C[C@@H](CCN(Cc1cccc(C(F)(F)F)c1Cl)CC(c1ccccc1)c1ccccc1)Oc1cccc(CC(=O)O)c1
100%	O=C(O)C1CCCc2c(OCCCN(Cc3cccc(C(F)(F)F)c3Cl)CC(c3ccccc3)c3ccccc3)cccc21 (racemic)
100%	C[C@H](CCOc1cccc(C(C)(C)C(=O)O)c1)N(Cc1cccc(C(F)(F)F)c1Cl)CC(c1ccccc1)c1ccccc1

target: T1, Oxysterols receptor LXR-beta (Homo sapiens, UniProt P55055); experiment: Agonist activity at human LXRbeta assessed as association of SRC1 to LXRbeta ligand binding domain by FRET based cell-free ligand sensing assay
T1 sequence (P55055 whole entry): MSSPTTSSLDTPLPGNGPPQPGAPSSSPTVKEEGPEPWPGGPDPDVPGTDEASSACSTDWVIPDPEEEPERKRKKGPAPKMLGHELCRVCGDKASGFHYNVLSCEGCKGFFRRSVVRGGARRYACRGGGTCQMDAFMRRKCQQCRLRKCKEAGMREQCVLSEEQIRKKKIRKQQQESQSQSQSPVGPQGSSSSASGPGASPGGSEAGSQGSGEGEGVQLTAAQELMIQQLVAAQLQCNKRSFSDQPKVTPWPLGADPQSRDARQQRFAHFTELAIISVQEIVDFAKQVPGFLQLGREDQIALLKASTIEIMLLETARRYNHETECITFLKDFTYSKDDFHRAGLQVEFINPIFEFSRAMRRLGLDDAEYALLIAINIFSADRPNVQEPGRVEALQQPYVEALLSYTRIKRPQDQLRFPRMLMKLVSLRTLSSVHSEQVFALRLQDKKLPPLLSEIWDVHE
Method in brief: (§1)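 Cell-free FRET ligand-sensing assay measuring ligand-dependent recruitment of a 24-amino-acid steroid receptor coactivator 1 (SRC1) fragment to the LXR ligand-binding domain. Percent efficacy is expressed against the maximal agonist response of the reference agonist. Values are means of at least two experiments, standard deviation ≤10%.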

pEC50	Compound
6.84	C[C@@H](CCN(Cc1cccc(C(F)(F)F)c1Cl)CC(c1ccccc1)c1ccccc1)Oc1cccc(CC(=O)O)c1
7.59	O=C(O)C1CCCc2c(OCCCN(Cc3cccc(C(F)(F)F)c3Cl)CC(c3ccccc3)c3ccccc3)cccc21 (racemic)
7.96	C[C@H](CCOc1cccc(C(C)(C)C(=O)O)c1)N(Cc1cccc(C(F)(F)F)c1Cl)CC(c1ccccc1)c1ccccc1

tested on: Macrophage; experiment: Increase in ABCG1 gene expression in human primary macrophages at 100 nM relative to control; format: functional

Compound	fold change (FC)
O=C(O)C1CCCc2c(OCCCN(Cc3cccc(C(F)(F)F)c3Cl)CC(c3ccccc3)c3ccccc3)cccc21 (racemic)	3.6
O=C(O)Cc1cccc(OCCCN(Cc2cccc(C(F)(F)F)c2Cl)CC(c2ccccc2)c2ccccc2)c1	5.4

tested on: Macrophage; experiment: Increase in ABCG1 gene expression in human primary macrophages at 30 nM relative to control; format: functional

Compound	fold change (FC)
O=C(O)C1CCCc2c(OCCCN(Cc3cccc(C(F)(F)F)c3Cl)CC(c3ccccc3)c3ccccc3)cccc21 (racemic)	2
O=C(O)Cc1cccc(OCCCN(Cc2cccc(C(F)(F)F)c2Cl)CC(c2ccccc2)c2ccccc2)c1	3.2

target: T2, Nuclear receptor subfamily 1 group I member 2 (Homo sapiens, UniProt O75469); experiment: Binding affinity to PXR by scintillation proximity binding assay
T2 sequence (O75469 whole entry): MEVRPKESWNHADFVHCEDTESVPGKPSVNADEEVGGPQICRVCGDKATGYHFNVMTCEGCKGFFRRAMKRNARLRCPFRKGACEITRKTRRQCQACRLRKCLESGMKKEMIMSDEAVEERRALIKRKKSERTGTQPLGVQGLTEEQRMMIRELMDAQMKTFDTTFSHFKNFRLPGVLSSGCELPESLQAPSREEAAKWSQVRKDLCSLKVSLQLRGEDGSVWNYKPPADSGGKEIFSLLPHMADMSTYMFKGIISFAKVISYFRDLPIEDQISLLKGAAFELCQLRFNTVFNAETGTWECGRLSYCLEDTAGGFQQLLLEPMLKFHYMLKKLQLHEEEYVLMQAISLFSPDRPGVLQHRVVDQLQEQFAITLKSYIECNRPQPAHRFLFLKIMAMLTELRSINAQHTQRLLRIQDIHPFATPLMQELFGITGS

Compound	pKi
O=C(O)Cc1cccc(OCCCN(Cc2cccc(C(F)(F)F)c2Cl)CC(c2ccccc2)c2ccccc2)c1	5.70

tested on: Macrophage; experiment: Increase in ABCA1 gene expression in human primary macrophages at 100 nM relative to control; format: functional

Compound	fold change (FC)
O=C(O)C1CCCc2c(OCCCN(Cc3cccc(C(F)(F)F)c3Cl)CC(c3ccccc3)c3ccccc3)cccc21 (racemic)	2.6
O=C(O)Cc1cccc(OCCCN(Cc2cccc(C(F)(F)F)c2Cl)CC(c2ccccc2)c2ccccc2)c1	3.1

tested on: Macrophage; experiment: Increase in ABCG1 gene expression in human primary macrophages; format: functional, cell-based

Compound	Activity
O=C(O)C1CCCc2c(OCCCN(Cc3cccc(C(F)(F)F)c3Cl)CC(c3ccccc3)c3ccccc3)cccc21 (racemic)	Dose-dependent effect
O=C(O)Cc1cccc(OCCCN(Cc2cccc(C(F)(F)F)c2Cl)CC(c2ccccc2)c2ccccc2)c1	Dose-dependent effect

target: T3, Oxysterols receptor LXR-alpha (Homo sapiens, UniProt Q13133); experiment: Agonist activity at human LXRalpha assessed as association of SRC1 to LXRalpha ligand binding domain by FRET based cell-free ligand sensing assay
T3 sequence (Q13133 whole entry): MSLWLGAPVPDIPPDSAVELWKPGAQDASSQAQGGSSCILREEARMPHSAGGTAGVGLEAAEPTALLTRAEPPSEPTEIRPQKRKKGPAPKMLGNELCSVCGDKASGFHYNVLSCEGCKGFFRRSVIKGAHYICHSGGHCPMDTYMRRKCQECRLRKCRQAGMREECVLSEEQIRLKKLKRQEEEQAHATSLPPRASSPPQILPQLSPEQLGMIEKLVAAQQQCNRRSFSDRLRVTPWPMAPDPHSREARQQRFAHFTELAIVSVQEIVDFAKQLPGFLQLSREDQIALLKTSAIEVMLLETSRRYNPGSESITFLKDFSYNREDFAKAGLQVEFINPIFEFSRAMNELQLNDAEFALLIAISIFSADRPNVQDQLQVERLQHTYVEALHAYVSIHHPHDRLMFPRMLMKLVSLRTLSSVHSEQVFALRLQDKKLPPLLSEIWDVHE
Method in brief: as §1

pEC50	Compound
6.44	C[C@@H](CCN(Cc1cccc(C(F)(F)F)c1Cl)CC(c1ccccc1)c1ccccc1)Oc1cccc(CC(=O)O)c1
7.25	O=C(O)C1CCCc2c(OCCCN(Cc3cccc(C(F)(F)F)c3Cl)CC(c3ccccc3)c3ccccc3)cccc21 (racemic)
8.05	C[C@H](CCOc1cccc(C(C)(C)C(=O)O)c1)N(Cc1cccc(C(F)(F)F)c1Cl)CC(c1ccccc1)c1ccccc1

Compound	pEC50
O=C(O)Cc1cccc(OCCCN(Cc2cccc(C(F)(F)F)c2Cl)CC(c2ccccc2)c2ccccc2)c1	6.70

tested on: Macrophage; experiment: Increase in ABCA1 gene expression in human primary macrophages at 30 nM relative to control; format: functional

Compound	fold change (FC)
O=C(O)C1CCCc2c(OCCCN(Cc3cccc(C(F)(F)F)c3Cl)CC(c3ccccc3)c3ccccc3)cccc21 (racemic)	1.4
O=C(O)Cc1cccc(OCCCN(Cc2cccc(C(F)(F)F)c2Cl)CC(c2ccccc2)c2ccccc2)c1	2

tested on: Macrophage; experiment: Increase in SREBP1 gene expression in human primary macrophages at 100 nM relative to control; format: functional

Compound	fold change (FC)
O=C(O)C1CCCc2c(OCCCN(Cc3cccc(C(F)(F)F)c3Cl)CC(c3ccccc3)c3ccccc3)cccc21 (racemic)	2.6
O=C(O)Cc1cccc(OCCCN(Cc2cccc(C(F)(F)F)c2Cl)CC(c2ccccc2)c2ccccc2)c1	4.1

tested on: RAW264.7; experiment: Induction of [3H]cholesterol efflux in mouse RAW264.7 cells loaded with acetylated-LDL after 24 hrs relative to 2-(3-(3-((2-chloro-3-(trifluoromethyl)benzyl)(2,2-diphenylethyl)amino)propoxy)phenyl)acetic acid; format: functional
Method in brief: (§2)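 Mouse RAW 264.7 macrophages were grown overnight, then loaded for 24 h with acetylated LDL (final 50 µg/mL) plus 3H-cholesterol (5 µCi/mL). Cells were washed and held 24 h in serum-free, phenol red-free medium with 1% fatty acid-free BSA and compound in DMSO. Efflux then ran 24 h into medium with 0.1% BSA, 5 µg/mL apoA-I and fresh compound. Filtered medium and NaOH cell lysate were counted by scintillation.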

Compound	fold change (FC)
O=C(O)C1CCCc2c(OCCCN(Cc3cccc(C(F)(F)F)c3Cl)CC(c3ccccc3)c3ccccc3)cccc21 (racemic)	2
C[C@H](CCOc1cccc(C(C)(C)C(=O)O)c1)N(Cc1cccc(C(F)(F)F)c1Cl)CC(c1ccccc1)c1ccccc1	2

tested on: Macrophage; experiment: Increase in ABCA1 gene expression in human primary macrophages; format: functional, cell-based

Compound	Activity
O=C(O)C1CCCc2c(OCCCN(Cc3cccc(C(F)(F)F)c3Cl)CC(c3ccccc3)c3ccccc3)cccc21 (racemic)	Dose-dependent effect
O=C(O)Cc1cccc(OCCCN(Cc2cccc(C(F)(F)F)c2Cl)CC(c2ccccc2)c2ccccc2)c1	Dose-dependent effect

target: T4, Oxysterols receptor LXR-alpha (Homo sapiens) (UniProt Q13133); experiment: Agonist activity at human LXRalpha assessed as association of SRC1 to LXRalpha ligand binding domain by FRET based cell-free ligand sensing assay relative 2-(3-(3-((2-chloro-3-(trifluoromethyl)benzyl)(2,2-diphenylethyl)amino)propoxy)phenyl)acetic acid
T4 sequence (whole entry): T3 sequence (Q13133 whole entry)
Method in brief: as §1

Activity	Compound
39%	C[C@@H](CCN(Cc1cccc(C(F)(F)F)c1Cl)CC(c1ccccc1)c1ccccc1)Oc1cccc(CC(=O)O)c1
100%	O=C(O)C1CCCc2c(OCCCN(Cc3cccc(C(F)(F)F)c3Cl)CC(c3ccccc3)c3ccccc3)cccc21 (racemic)
100%	C[C@H](CCOc1cccc(C(C)(C)C(=O)O)c1)N(Cc1cccc(C(F)(F)F)c1Cl)CC(c1ccccc1)c1ccccc1

tested on: RAW264.7; experiment: Induction of [3H]cholesterol efflux in mouse RAW264.7 cells loaded with acetylated-LDL after 24 hrs; format: functional, cell-based
Method in brief: as §2

pEC50	Compound
7.74	O=C(O)C1CCCc2c(OCCCN(Cc3cccc(C(F)(F)F)c3Cl)CC(c3ccccc3)c3ccccc3)cccc21 (racemic)
> 8.52	C[C@H](CCOc1cccc(C(C)(C)C(=O)O)c1)N(Cc1cccc(C(F)(F)F)c1Cl)CC(c1ccccc1)c1ccccc1

Compound	pEC50
O=C(O)Cc1cccc(OCCCN(Cc2cccc(C(F)(F)F)c2Cl)CC(c2ccccc2)c2ccccc2)c1	7.54
